ChEMBL document CHEMBL3102842, “Direct synthesis of C3-mono-functionalized oxindoles from N-unprotected 2-oxindole and their antileishmanial activity” (Bioorg Med Chem, 2014)
Converted amounts (≈) assume the structure as drawn.

What was measured:
[1] = Therapeutic index, ratio of TC50 for mouse RAW264.7 cells to EC50 for Leishmania infantum zymodeme MON-1 promastigotes after 48 hrs; conditions: read-out: TI
In short: (§1)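 Index calculated as TC50 on RAW 264.7 macrophages (MTT assay) divided by EC50 on L. infantum promastigotes or axenic amastigotes, using the same incubation time (24 or 48 h) for both.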

Leishmania infantum [2] = test: Antileishmanial activity against Leishmania infantum zymodeme MON-1 promastigotes assessed as parasite survival at 10 to 100 ug/ml after 48 hrs; assay type: functional
In short: (§2)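 Log-phase promastigotes from 26 °C Schneider's Drosophila medium with 10% heat-inactivated FCS, pH 7.2, adjusted to 5×10^6 parasites/mL. Compounds in DMSO (≤1% v/v) at 10–100 µg/mL, incubated at 26 °C. Surviving promastigotes counted in a Neubauer chamber and compared with drug-free controls.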

Leishmania infantum [3] = test: Antileishmanial activity against Leishmania infantum zymodeme MON-1 axenic amastigotes assessed as parasite survival after 24 hrs; assay type: functional, organism-based; conditions: zymodeme MON-1, 24 h
In short: (§3)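 Axenic amastigotes grown cell-free at 37 °C, 5% CO2 in MAA/20 (modified medium 199 with Hank's salts, tryptocasein, glucose, glutamine, NaHCO3, hemin, 25 mM HEPES, pH 6.5, 20% heat-inactivated FBS). Compounds in DMSO (≤1% v/v) at 10–100 µg/mL, 37 °C. Viability read after TO-PRO-3 staining (10 min, room temperature) by ImageStream imaging cytometry, ≥10,000 events per sample.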

[4] = Cytotoxicity against mouse RAW264.7 cells after 48 hrs by MTT assay; assay type: cell-based; conditions: read-out: TC50
In short: (§4)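 RAW 264.7 cells in RPMI 1640 with L-glutamine, 10% FBS and penicillin/streptomycin, seeded at 1×10^5 cells/well and left to adhere overnight at 37 °C, 5% CO2. Compounds at 10, 50 and 100 µg/mL, 37 °C. MTT (5 mg/mL) added for 4 h, formazan dissolved in DMSO, A540 read. Survival expressed as percent of untreated control, in triplicate. TC50 taken as the 50% macrophage-death concentration.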

[5] = Therapeutic index, ratio of TC50 for mouse RAW264.7 cells to EC50 for Leishmania infantum zymodeme MON-1 axenic amastigotes; conditions: read-out: TI; in short: as §1
[6] = Therapeutic index, ratio of TC50 for mouse RAW264.7 cells to EC50 for Leishmania infantum zymodeme MON-1 axenic amastigotes after 48 hrs; conditions: read-out: TI; in short: as §1
Leishmania infantum [7] = test: Antileishmanial activity against Leishmania infantum zymodeme MON-1 promastigotes assessed as parasite survival after 24 hrs; assay type: functional, organism-based; conditions: zymodeme MON-1, 24 h; in short: as §2
Leishmania infantum [8] = test: Antileishmanial activity against Leishmania infantum zymodeme MON-1 axenic amastigotes assessed as parasite survival after 48 hrs; assay type: functional, organism-based; conditions: zymodeme MON-1, 48 h; in short: as §3
[9] = Therapeutic index, ratio of TC50 for mouse RAW264.7 cells to EC50 for Leishmania infantum zymodeme MON-1 promastigotes after 24 hrs; conditions: read-out: TI; in short: as §1
Leishmania infantum [10] = test: Antileishmanial activity against Leishmania infantum zymodeme MON-1 promastigotes assessed as parasite survival after 48 hrs; assay type: functional, organism-based; conditions: zymodeme MON-1, 48 h; in short: as §2
[11] = Cytotoxicity against mouse RAW264.7 cells after 24 hrs by MTT assay; assay type: cell-based; conditions: read-out: TC50; in short: as §4

Compound | selectivity ratio at 48 h [1] | Activity (Leishmania infantum [2]) | EC50 (Leishmania infantum [3]) | EC95 (Leishmania infantum [3]) | CC50 at 48 h [4] | selectivity ratio [5] | selectivity ratio at 48 h [6] | EC50 (Leishmania infantum [7]) | EC95 (Leishmania infantum [7]) | EC50 (Leishmania infantum [8]) | EC95 (Leishmania infantum [8]) | selectivity ratio at 24 h [9] | EC50 (Leishmania infantum [10]) | EC95 (Leishmania infantum [10]) | CC50 at 24 h [11]
Cc1ccc([C@@H]2CC(=O)C[C@@H](c3ccc(C)cc3)C23C(=O)Nc2ccccc23)cc1 | 18.7 | >74% | 5.9 mg/L (≈ 14.9 µM) | 69.4 mg/L (≈ 175 µM) | 38.6 mg/L (≈ 97.6 µM) | 10.6 | 20.3 | 6.1 mg/L (≈ 15.4 µM) | 72.1 mg/L (≈ 182 µM) | 1.9 mg/L (≈ 4.8 µM) | 69.9 mg/L (≈ 177 µM) | 10.2 | 2 mg/L (≈ 5.06 µM) | 71.4 mg/L (≈ 181 µM) | 62.8 mg/L (≈ 159 µM)
COc1ccc([C@@H]2CC(=O)C[C@@H](c3ccc(OC)cc3)C23C(=O)Nc2ccccc23)cc1 | 3.1 | >74% | 21 mg/L (≈ 49.1 µM) | 79.3 mg/L (≈ 185 µM) | 51 mg/L (≈ 119 µM) | 3.8 | 3.4 | 23.9 mg/L (≈ 55.9 µM) | 82.4 mg/L (≈ 193 µM) | 15.1 mg/L (≈ 35.3 µM) | 74.8 mg/L (≈ 175 µM) | 3.3 | 16.2 mg/L (≈ 37.9 µM) | 75.2 mg/L (≈ 176 µM) | 80.5 mg/L (≈ 188 µM)
O=C1C[C@@H](c2ccc(Cl)cc2)C2(C(=O)Nc3ccccc32)[C@H](c2ccc(Cl)cc2)C1 | 4.2 | >74% | 21 mg/L (≈ 48.1 µM) | 75.2 mg/L (≈ 172 µM) | 21.3 mg/L (≈ 48.8 µM) | 2.1 | 4.4 | 23.4 mg/L (≈ 53.6 µM) | 77.1 mg/L (≈ 177 µM) | 4.9 mg/L (≈ 11.2 µM) | 69.9 mg/L (≈ 160 µM) | 1.8 | 5.1 mg/L (≈ 11.7 µM) | 72.1 mg/L (≈ 165 µM) | 44 mg/L (≈ 101 µM)
O=C(CC(c1ccc(Cl)cc1)C1C(=O)Nc2ccccc21)c1ccccc1 (configuration not stated) | 3 | – | 18.5 mg/L (≈ 49.2 µM) | 74 mg/L (≈ 197 µM) | 35 mg/L (≈ 93.1 µM) | 2 | 3.5 | 19.7 mg/L (≈ 52.4 µM) | 76.5 mg/L (≈ 204 µM) | 10.1 mg/L (≈ 26.9 µM) | 70.2 mg/L (≈ 187 µM) | 1.8 | 11.5 mg/L (≈ 30.6 µM) | 73.6 mg/L (≈ 196 µM) | 36.9 mg/L (≈ 98.2 µM)
O=C(CC(c1cccc(Cl)c1)C1C(=O)Nc2ccccc21)c1ccccc1 (configuration not stated) | 8.8 | – | 30.5 mg/L (≈ 81.1 µM) | 80.2 mg/L (≈ 213 µM) | 116 mg/L (≈ 309 µM) | 6.3 | 9.3 | 31.6 mg/L (≈ 84.1 µM) | 85.5 mg/L (≈ 227 µM) | 12.5 mg/L (≈ 33.3 µM) | 71.5 mg/L (≈ 190 µM) | 6.1 | 13.2 mg/L (≈ 35.1 µM) | 74 mg/L (≈ 197 µM) | 193 mg/L (≈ 514 µM)
O=C1C[C@@H](c2ccccc2)C2(C(=O)Nc3ccccc32)[C@H](c2ccccc2)C1 | 9.4 | >74% | 28.5 mg/L (≈ 77.6 µM) | 78.3 mg/L (≈ 213 µM) | 65.2 mg/L (≈ 177 µM) | 3.1 | 11.4 | 29.8 mg/L (≈ 81.1 µM) | 86.1 mg/L (≈ 234 µM) | 5.7 mg/L (≈ 15.5 µM) | 74.1 mg/L (≈ 202 µM) | 2.9 | 6.9 mg/L (≈ 18.8 µM) | 73.2 mg/L (≈ 199 µM) | 88.8 mg/L (≈ 242 µM)
O=C(C[C@@H](c1ccccc1)[C@H]1C(=O)Nc2ccccc21)c1ccccc1 (relative stereo) | 10.6 | – | 15.3 mg/L (≈ 44.8 µM) | 75.6 mg/L (≈ 221 µM) | 66.6 mg/L (≈ 195 µM) | 4.7 | 11.2 | 16.2 mg/L (≈ 47.5 µM) | 77.8 mg/L (≈ 228 µM) | 5.9 mg/L (≈ 17.3 µM) | 69.4 mg/L (≈ 203 µM) | 4.4 | 6.3 mg/L (≈ 18.5 µM) | 72.1 mg/L (≈ 211 µM) | 71.6 mg/L (≈ 210 µM)
Cc1ccc([C@H](CC(=O)c2ccccc2)[C@H]2C(=O)Nc3ccccc32)cc1 (relative stereo) | 1.3 | – | 60.1 mg/L (≈ 169 µM) | 99.5 mg/L (≈ 280 µM) | 67.6 mg/L (≈ 190 µM) | 1.6 | 1.3 | 62 mg/L (≈ 174 µM) | 111 mg/L (≈ 312 µM) | 48.4 mg/L (≈ 136 µM) | 94.3 mg/L (≈ 265 µM) | 1.5 | 51.6 mg/L (≈ 145 µM) | 96 mg/L (≈ 270 µM) | 93.3 mg/L (≈ 262 µM)
COc1ccc([C@H](CC(=O)c2ccccc2)[C@H]2C(=O)Nc3ccccc32)cc1 (relative stereo) | 2.5 | – | 24.2 mg/L (≈ 65.2 µM) | 75.4 mg/L (≈ 203 µM) | 35.4 mg/L (≈ 95.3 µM) | 1.7 | 2.7 | 29.7 mg/L (≈ 80 µM) | 78.5 mg/L (≈ 211 µM) | 13.1 mg/L (≈ 35.3 µM) | 71.2 mg/L (≈ 192 µM) | 1.3 | 14.2 mg/L (≈ 38.2 µM) | 74 mg/L (≈ 199 µM) | 41 mg/L (≈ 110 µM)
C[C@@H]1[C@H](O)[C@@H](C)/C=C/C=C/C=C/C=C/C=C/C=C/C=C/[C@H](O[C@@H]2O[C@H](C)[C@@H](O)[C@H](N)[C@@H]2O)C[C@@H]2O[C@](O)(C[C@@H](O)C[C@@H](O)[C@H](O)CC[C@@H](O)C[C@@H](O)CC(=O)O[C@H]1C)C[C@H](O)[C@H]2C(=O)O [AMPHOTERICIN B] | 8.2 | – | 0.5 mg/L (≈ 0.541 µM) | 3.9 mg/L (≈ 4.22 µM) | 3.1 mg/L (≈ 3.35 µM) | 39.1 | 8.2 | 0.55 mg/L (≈ 0.595 µM) | 3.9 mg/L (≈ 4.22 µM) | 0.4 mg/L (≈ 0.433 µM) | 3.4 mg/L (≈ 3.68 µM) | 35.1 | 0.4 mg/L (≈ 0.433 µM) | 3.9 mg/L (≈ 4.22 µM) | 19.6 mg/L (≈ 21.2 µM)
O=C(/C=C/c1ccccc1)c1ccccc1 [CHALCONE] | 20.1 | – | 5.1 mg/L (≈ 24.5 µM) | 79.5 mg/L (≈ 382 µM) | 30.7 mg/L (≈ 147 µM) | 5.5 | 23.7 | 5.7 mg/L (≈ 27.4 µM) | 83.5 mg/L (≈ 401 µM) | 1.3 mg/L (≈ 6.24 µM) | 69.9 mg/L (≈ 336 µM) | 4.9 | 1.5 mg/L (≈ 7.2 µM) | 71.1 mg/L (≈ 341 µM) | 28.1 mg/L (≈ 135 µM)
O=C1Cc2ccccc2N1 [OXINDOLE] | 2.1 | – | 199 mg/L (≈ 1490 µM) | 430 mg/L (≈ 3230 µM) | 154 mg/L (≈ 1160 µM) | 0.6 | 2.2 | 232 mg/L (≈ 1750 µM) | 447 mg/L (≈ 3360 µM) | 69.5 mg/L (≈ 522 µM) | 136 mg/L (≈ 1020 µM) | 0.5 | 72.4 mg/L (≈ 544 µM) | 146 mg/L (≈ 1100 µM) | 126 mg/L (≈ 945 µM)
